This is an account of results in ChEMBL document CHEMBL1149637, “Design, synthesis, and evaluation of potential inhibitors of brassinin glucosyltransferase, a phytoalexin detoxifying enzyme from Sclerotinia sclerotiorum” (Bioorg Med Chem, 2007).

Data set [1] has as its system Sclerotinia sclerotiorum. In words: Inhibition of Sclerotina sclerotiorums brassinin glucosyl transferase assessed as specific activity at 0.30 mM. In outline:
(§1)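 Crude cell-free homogenate from clone #33 grown 7 days in PDB, induced with camalexin (0.05 mM final, 24 h). Mycelia were ground in ice-cold 50 mM Tris-HCl pH 8.0 buffer and centrifuged at 58,545g for 40 min. Inhibitor (from DMSO) was preincubated 30 min at room temperature with extract and UDPG (0.3 mM final). Brassinin (0.3 mM) was added, then 60 min incubation, EtOAc extraction and HPLC quantification of glucosylbrassinin. Protein measured by Bradford. Relative activity = specific activity vs brassinin-only control. Triplicate.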

The subject of data set [2] is Sclerotinia sclerotiorum. Description: Inhibition of Sclerotina sclerotiorums brassinin glucosyl transferase assessed as percent relative activity in relative to brassinin at 0.60 mM. Also on record: scale not given: the % may be the effect or the level left. In outline:
as §1

In data set [3] the test system is Sclerotinia sclerotiorum. Description: Inhibition of Sclerotina sclerotiorums brassinin glucosyl transferase assessed as percent relative activity in relative to brassinin at 0.30 mM. The arrangement: scale not given: the % may be the effect or the level left. In outline:
as §1

In data set [4] the test system is Sclerotinia sclerotiorum. In words: Inhibition of Sclerotina sclerotiorums brassinin glucosyl transferase assessed as specific activity at 0.60 mM. A digest of the protocol:
as §1

The test system of data set [5] is Sclerotinia sclerotiorum. In words: Antifungal activity against Sclerotina sclerotiorum assessed as growth inhibition at 0.10 mM after 48 hrs. In kind it is functional. A digest of the protocol: (§2)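 S. sclerotiorum clone #33 radial growth assay: mycelial plugs (4 mm, from 3-day-old PDA plates) placed upside down in wells of minimal medium containing compound diluted from 50 mM DMSO stock. Medium-only controls contained 1% DMSO. […] Run in triplicate, at least three times.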

Data set [6] deals with Sclerotinia sclerotiorum. In words: Antifungal activity against Sclerotina sclerotiorum assessed as growth inhibition at 0.50 mM after 48 hrs. The format is functional. A digest of the protocol:
as §2

In data set [7] the test system is Sclerotinia sclerotiorum. In words: Antifungal activity against Sclerotina sclerotiorum assessed as growth inhibition at 0.30 mM after 48 hrs. In kind it is functional. In outline: as §2
Data set [8] can be described thus: Metabolic stability assessed as half life in Sclerotina sclerotiorum. The following applies: sclerotinia sclerotiorum, Sclerotinia sclerotiorum (whole organism). The format is ADME, organism-based. A digest of the protocol: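 S. sclerotiorum clone #33 mycelial plugs were grown 4 days in minimal medium at 22 ± 1 °C, shaken at 120 rpm under constant light. Compound (0.050 or 0.10 mM final, in CH₃CN 0.5% v/v) was added, then brassinin (0.05 mM final) 10 min later. Samples taken over time were extracted with EtOAc, brassinin was measured by HPLC-DAD, and brassinin half-life was compared with brassinin-only cultures.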

Data set [9] has as its system Sclerotinia sclerotiorum. In words: Antifungal activity against Sclerotina sclerotiorum assessed as growth inhibition at 0.05 mM after 48 hrs. The format is functional. In outline: as §2
Data set [10] is described as follows: Metabolic stability assessed as half life in Sclerotina sclerotiorum at less than 0.01 mM. The format is ADME, organism-based. The note with it: sclerotinia sclerotiorum, Sclerotinia sclerotiorum (whole organism).
In data set [11] the test system is Sclerotinia sclerotiorum. Description: Antifungal activity against Sclerotina sclerotiorum assessed as growth inhibition at 0.01 mM after 48 hrs. The format is functional.
A short description of data set [12]: Metabolic stability assessed as half life in Sclerotina sclerotiorum at 0.10 mM. The format is ADME, organism-based. The note with it: sclerotinia sclerotiorum, Sclerotinia sclerotiorum (whole organism). A digest of the protocol: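 Four-day-old mycelial cultures in minimal medium (22 °C, 120 rpm, constant light) received inhibitor (0.050 or 0.10 mM final, in CH₃CN at 0.5% v/v). After 10 min, brassinin (0.05 mM final) was added. Samples were withdrawn over time, EtOAc-extracted and analysed by HPLC-DAD for remaining brassinin. Half-life of brassinin was compared with brassinin-only cultures. An uninoculated medium control was included.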

Data set [13] in a line: Metabolic stability assessed as half life in Sclerotina sclerotiorum at 0.03 mM. The format is ADME, organism-based. The following applies: sclerotinia sclerotiorum, Sclerotinia sclerotiorum (whole organism).

In general, inhibition refers to the share of the control response that was lost under treatment. One may read the half-life as the time in which the quantity being followed falls by half.

Structures are written as SMILES. Active and inactive are the calls of the source. No cut-off for these calls is given here.

`c1ccc(-c2cc3ccccc3[nH]2)cc1`: the Activity (10^-10.mol/mg/min) with Sclerotinia sclerotiorum [1] and with Sclerotinia sclerotiorum [4] was 0.59 each time. The Activity in the data set with Sclerotinia sclerotiorum [2] and in the data set with Sclerotinia sclerotiorum [3] was 39% each time.
As for `c1ccc(-c2coc3ccccc23)cc1`, the inhibition at 100 µM in the data set on Sclerotinia sclerotiorum [5] came to 32%. Besides, the inhibition at 500 µM with Sclerotinia sclerotiorum [6] stood at 80%. Besides, the Activity (10^-10.mol/mg/min) with Sclerotinia sclerotiorum [1] is 0.79; with Sclerotinia sclerotiorum [4], 0.63. In addition, the results for the Activity with Sclerotinia sclerotiorum [2] and in the data set on Sclerotinia sclerotiorum [3] were 42% and 53%, respectively. Also, in the data set on Sclerotinia sclerotiorum [7], the inhibition at 300 µM worked out at 64%.
As for `CSC(=S)NCc1c[nH]c2ccccc12` [BRASSININ], the inhibition at 100 µM in the data set with Sclerotinia sclerotiorum [5] was found to be 37%. For the same compound, the half-life in data set [8] was 9 h. Besides, the inhibition at 300 µM with Sclerotinia sclerotiorum [7] is 100%.
As to `c1ccc2[nH]c(-c3cscn3)nc2c1` [THIABENDAZOLE], the inhibition at 100 µM in the data set with Sclerotinia sclerotiorum [5] turned out to be 86%. Moreover, the inhibition at 500 µM in the data set with Sclerotinia sclerotiorum [6] came out at 93%.
For the compound `Fc1ccc2[nH]cc(-c3nccs3)c2c1` [5-FLUOROCAMALEXIN], the inhibition at 100 µM in the data set on Sclerotinia sclerotiorum [5] is 70%. The inhibition at 50 µM in the data set on Sclerotinia sclerotiorum [9] came out at 61%. For the same compound, the Activity (10^-10.mol/mg/min) in the data set on Sclerotinia sclerotiorum [1] came to 0.81; in the data set on Sclerotinia sclerotiorum [4], 0.72. The Activity was 48% in the data set on Sclerotinia sclerotiorum [2] and 54% in the data set with Sclerotinia sclerotiorum [3]. Moreover, the inhibition at 300 µM with Sclerotinia sclerotiorum [7] came to 85%.
Consider `CSC(=S)NCc1cc2ccccc2[nH]1` [ISOBRASSININ], for which the inhibition at 100 µM with Sclerotinia sclerotiorum [5] worked out at 48%. Further, the half-life in data set [10] was 2 h. Also, the Activity (10^-10.mol/mg/min) was found to be 0.63 with Sclerotinia sclerotiorum [1] and 0.41 in the data set on Sclerotinia sclerotiorum [4]. Further, the Activity amounted to 27% in the data set on Sclerotinia sclerotiorum [2] and 42% in the data set on Sclerotinia sclerotiorum [3]. In the data set on Sclerotinia sclerotiorum [7], the inhibition at 300 µM turned out to be 100%.
`CC(=O)Nc1cnc2ccccc2c1`: the outcome in the data set with Sclerotinia sclerotiorum [6] was inactive. The Activity (10^-10.mol/mg/min) in the data set on Sclerotinia sclerotiorum [1] is 1.58; with Sclerotinia sclerotiorum [4], 1.53. Besides, the Activity in the data set with Sclerotinia sclerotiorum [2] and with Sclerotinia sclerotiorum [3] was 100% in each case.
For `c1ccc(-c2c[nH]c3ccccc23)cc1` [3-PHENYLINDOLE], the inhibition at 10 µM in the data set on Sclerotinia sclerotiorum [11] amounted to 78%. The inhibition at 100 µM in the data set on Sclerotinia sclerotiorum [5] was found to be 100%. Also, the inhibition at 50 µM in the data set on Sclerotinia sclerotiorum [9] is 93%. Besides, in [12], the half-life at 100 µM is 10 h. For the same compound, the Activity (10^-10.mol/mg/min) was 0.35 with Sclerotinia sclerotiorum [1] and 0.19 in the data set on Sclerotinia sclerotiorum [4]. Moreover, the Activity was 13% in the data set with Sclerotinia sclerotiorum [2] and 23% with Sclerotinia sclerotiorum [3].
Consider `CSC(=S)NCc1coc2ccccc12`, for which the outcome in the data set on Sclerotinia sclerotiorum [5] was inactive. For the same compound, in the data set with Sclerotinia sclerotiorum [6], the inhibition at 500 µM came to 45%. In data set [12], the half-life at 100 µM was 9 h. Also, the Activity (10^-10.mol/mg/min) with Sclerotinia sclerotiorum [1] was found to be 0.75; in the data set on Sclerotinia sclerotiorum [4] it was 0.55. Moreover, the Activity in the data set on Sclerotinia sclerotiorum [2] was determined as 37%; in the data set with Sclerotinia sclerotiorum [3], 50%. Moreover, in the data set with Sclerotinia sclerotiorum [7], the inhibition at 300 µM stood at 23%.
Take `CSC(=S)NCc1cc2ccccc2o1`: in the data set with Sclerotinia sclerotiorum [5], the inhibition at 100 µM stood at 32%. For the same compound, the Activity (10^-10.mol/mg/min) in the data set on Sclerotinia sclerotiorum [1] amounted to 0.64; in the data set with Sclerotinia sclerotiorum [4], 0.43. Further, the Activity in the data set on Sclerotinia sclerotiorum [2] was 29%; with Sclerotinia sclerotiorum [3] it was 43%. Further, in [13], the half-life at 30 µM was 6 h. In addition, the inhibition at 300 µM with Sclerotinia sclerotiorum [7] stood at 100%.
As for `COc1ccn2ncc(CNC(=S)SC)c2c1`, the Activity (10^-10.mol/mg/min) is 1.47 with Sclerotinia sclerotiorum [1] and 1.48 with Sclerotinia sclerotiorum [4]. Besides, the Activity in the data set on Sclerotinia sclerotiorum [2] was determined as 99%; with Sclerotinia sclerotiorum [3], 98%.
Turning to `Fc1ccc2c(-c3ccccc3)c[nH]c2c1` [6-FLUORO-3-PHENYLINDOLE], the inhibition at 10 µM in the data set on Sclerotinia sclerotiorum [11] came out at 65%. In the data set with Sclerotinia sclerotiorum [5], the inhibition at 100 µM was 93%. Further, in the data set with Sclerotinia sclerotiorum [9], the inhibition at 50 µM was found to be 87%. Further, in [12], the half-life at 100 µM is 10 h. The Activity (10^-10.mol/mg/min) in the data set on Sclerotinia sclerotiorum [1] stood at 0.34; in the data set on Sclerotinia sclerotiorum [4], 0.2. Further, the Activity with Sclerotinia sclerotiorum [2] stood at 13%; with Sclerotinia sclerotiorum [3], 23%.
With `c1ccc2c(-c3nccs3)c[nH]c2c1` [CAMALEXIN], the inhibition at 100 µM with Sclerotinia sclerotiorum [5] was determined as 100%. Also, the inhibition at 50 µM in the data set with Sclerotinia sclerotiorum [9] stood at 81%. Besides, the Activity (10^-10.mol/mg/min) in the data set with Sclerotinia sclerotiorum [1] came out at 0.95; in the data set on Sclerotinia sclerotiorum [4], 0.84. The results for the Activity with Sclerotinia sclerotiorum [2] and with Sclerotinia sclerotiorum [3] were 56% and 63%, respectively.
Turning to `CSC(=S)NCc1csc2ccccc12`, in the data set with Sclerotinia sclerotiorum [5], the inhibition at 100 µM worked out at 10%. Moreover, in the data set with Sclerotinia sclerotiorum [6], the inhibition at 500 µM worked out at 89%. Moreover, the Activity (10^-10.mol/mg/min) was found to be 1.22 in the data set on Sclerotinia sclerotiorum [1] and 1.12 in the data set on Sclerotinia sclerotiorum [4]. In addition, the Activity is 75% in the data set on Sclerotinia sclerotiorum [2] and 81% in the data set with Sclerotinia sclerotiorum [3]. Further, the inhibition at 300 µM in the data set with Sclerotinia sclerotiorum [7] worked out at 63%.
On to `CSC(=S)NCc1c[nH]c2ncccc12`, for which the result in the data set with Sclerotinia sclerotiorum [5] was inactive. Moreover, the inhibition at 500 µM in the data set with Sclerotinia sclerotiorum [6] is 65%. In addition, the Activity (10^-10.mol/mg/min) is 1.02 in the data set with Sclerotinia sclerotiorum [1] and 0.75 in the data set with Sclerotinia sclerotiorum [4]. In addition, the Activity with Sclerotinia sclerotiorum [2] was 50%; in the data set on Sclerotinia sclerotiorum [3], 68%. The inhibition at 300 µM with Sclerotinia sclerotiorum [7] was found to be 28%.
With `COC(=O)c1cnn2ccc(OC)cc12`, the inhibition at 500 µM in the data set with Sclerotinia sclerotiorum [6] worked out at 20%. The Activity (10^-10.mol/mg/min) with Sclerotinia sclerotiorum [1] is 1.51; in the data set with Sclerotinia sclerotiorum [4], 1.49. In addition, the Activity in the data set on Sclerotinia sclerotiorum [2] and in the data set with Sclerotinia sclerotiorum [3] was 100% throughout. For the same compound, the result with Sclerotinia sclerotiorum [7] was inactive.
Turning to `Fc1ccc2c(-c3nccs3)c[nH]c2c1`, the Activity (10^-10.mol/mg/min) in the data set with Sclerotinia sclerotiorum [1] stood at 0.97; in the data set with Sclerotinia sclerotiorum [4], 1. The Activity with Sclerotinia sclerotiorum [2] was determined as 63%; with Sclerotinia sclerotiorum [3] it was 66%.
Take `Fc1cccc2[nH]cc(-c3ccccc3)c12`: the inhibition at 10 µM with Sclerotinia sclerotiorum [11] stood at 47%. Further, the inhibition at 50 µM in the data set with Sclerotinia sclerotiorum [9] came to 100%. In addition, the Activity (10^-10.mol/mg/min) in the data set on Sclerotinia sclerotiorum [1] stood at 0.55; in the data set on Sclerotinia sclerotiorum [4], 0.43. Also, the Activity with Sclerotinia sclerotiorum [2] came out at 29%; with Sclerotinia sclerotiorum [3], 37%.
